From ChEMBL document CHEMBL1153820, “Novel derivatives of pyridylbenzo[b]thiophene-2-carboxamides and benzo[b]thieno[2,3-c]naphthyridin-2-ones: minor structural variations provoke major differences of antitumor action mechanisms” (J Med Chem, 2009)
Active and inactive are the calls of the source. The calls are words filed in the database; no cut-off is given here.

Experiments:
Bos taurus [1] = species on record: Bos taurus; assay: Inhibition of calf thymus topoisomerase 1-mediated DNA relaxation assessed as induction of plasmid DNA nicking at 100 uM by gel electrophoresis
In short: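 Purified calf thymus topoisomerase I (6 U) was incubated with negatively supercoiled pCI plasmid (0.8 μg), with or without compound, in Tris-HCl relaxation buffer (pH 7.5, 175 mM KCl, 5 mM MgCl2) at 37 °C for 30 min. The reaction was stopped with SDS and proteinase K, then phenol-extracted. Samples were split onto 1% agarose gels with and without ethidium bromide to separate nicked, supercoiled and relaxed forms, and read under UV.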

MIA PaCa-2 [2] = assay: Cell cycle arrest in human MIAPaCa2 cells assessed as accumulation at G1/G0 phase at 5 uM after 48 hrs by flow cytometry; format: functional
In short: (§1)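 MiaPaCa-2 cells (2 × 10^5/well) seeded, compound (5 μM) added after 24 h, exposed 24 or 48 h. Attached and floating cells pooled, fixed in 70% ethanol, stained with propidium iodide 50 μg/mL plus RNase A. 20 000 events by flow cytometry; phase percentages (sub-G1 taken as apoptotic) from DNA histograms. Duplicates, repeated at least twice.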

MIA PaCa-2 [3] = assay: Induction of multinucleation in human MIAPaCa2 cells at 5 uM after 24 hrs by DAPI staining; format: functional, cell-based
In short: (§2)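 MiaPaCa-2 cells (2 × 10^5) grown overnight on coverslips, then exposed to 5 μM compound for 24 h. Fixed in 4% formaldehyde, permeabilized with 0.1% Triton X-100, blocked with 4% FCS. Stained with mouse anti-α-tubulin (1/200, 2 h) and FITC anti-mouse secondary (1/500, 1 h). Nuclei stained with DAPI 100 ng/mL; fluorescence microscopy at 400×.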

MIA PaCa-2 [4] = assay: Induction of apoptosis in human MIAPaCa2 cells by flow cytometry; format: functional, cell-based; in short: as §1
MCF7 = assay: Growth inhibition of human MCF7 cells after 72 hrs by MTT method; format: functional, cell-based; details: MCF7, 72 h
In short: (§3)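 Cells in DMEM with 10% FBS, 2 mM L-glutamine, penicillin/streptomycin, 37 °C, 5% CO2. Seeded at 1 × 10^4 to 3 × 10^4 cells/mL. Compound given as five 10-fold dilutions (10-8–10-4 M, DMSO under 1%) for 72 h, then MTT read-out. Quadruplicate, three experiments. IC50 by linear regression between concentrations bracketing 50% growth; top concentration reported as ">" when not reached.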

MIA PaCa-2 [5] = assay: Induction of cell shape disruption in human MIAPaCa2 cells at 5 uM after 24 hrs by immunofluorescence spectroscopy; format: functional, cell-based; in short: as §2
MIA PaCa-2 [6] = assay: Induction of nuclear fragmentation in human MIAPaCa2 cells at 5 uM after 24 hrs by DAPI staining; format: functional, cell-based; in short: as §2
MIA PaCa-2 [7] = assay: Cell cycle arrest in human MIAPaCa2 cells assessed as accumulation at subG1 phase at 5 uM after 48 hrs by flow cytometry; format: functional; in short: as §1
MIA PaCa-2 [8] = assay: Cell cycle arrest in human MIAPaCa2 cells assessed as accumulation at S phase at 5 uM after 48 hrs by flow cytometry; format: functional; in short: as §1
HeLa = assay: Growth inhibition of human HeLa cells after 72 hrs by MTT method; format: functional, cell-based; in short: as §3
Calf thymus DNA [9] = assay: Binding affinity to calf thymus DNA assessed as change in melting temperature at [compound]/[polynucleotide] ratio of 0.5 at pH 7.0; format: nucleic-acid assay; details: Bos taurus
In short: (§4)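 Thermal denaturation of ct-DNA (sonicated, filtered, concentration as phosphate) alone and with compound in Na cacodylate buffer pH 7.0, I = 0.05 mol dm-3. Absorbance at 260 nm followed versus temperature, ligand absorbance subtracted, scale normalized. Tm is the transition midpoint, from the first-derivative maximum or by tangent method. ΔTm = Tm(complex) − Tm(free DNA). Mean of at least two runs, error ±0.5 °C.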

MIA PaCa-2 [10] = assay: Cell cycle arrest in human MIAPaCa2 cells assessed as accumulation at G1/G0 phase at 5 uM after 24 hrs by flow cytometry; format: functional; in short: as §1
MIA PaCa-2 [11] = assay: Cell cycle arrest in human MIAPaCa2 cells assessed as accumulation at G2/M phase at 5 uM after 24 hrs by flow cytometry; format: functional; in short: as §1
Calf thymus DNA [12] = assay: Binding affinity to calf thymus DNA assessed as change in melting temperature at [compound]/[polynucleotide] ratio of 0.3 at pH 7.0; format: nucleic-acid assay; details: Bos taurus; in short: as §4
MIA PaCa-2 [13] = assay: Cell cycle arrest in human MIAPaCa2 cells assessed as accumulation at G2/M phase at 5 uM after 48 hrs by flow cytometry; format: functional; in short: as §1
NCI-H460 = assay: Growth inhibition of human H460 cells after 72 hrs by MTT method; format: functional, cell-based; details: NCI-H460, 72 h; in short: as §3
SW-620 = assay: Growth inhibition of human SW620 cells after 72 hrs by MTT method; format: functional, cell-based; details: SW-620, 72 h; in short: as §3
MIA PaCa-2 [14] = assay: Cell cycle arrest in human MIAPaCa2 cells assessed as accumulation at S phase at 5 uM after 24 hrs by flow cytometry; format: functional; in short: as §1
MIA PaCa-2 [15] = assay: Growth inhibition of human MIAPaCa2 cells after 72 hrs by MTT method; format: functional, cell-based; details: MIA PaCa-2, 72 h; in short: as §3
MIA PaCa-2 [16] = assay: Induction of tubulin network disruption in human MIAPaCa2 cells at 5 uM after 24 hrs by immunofluorescence spectroscopy; format: functional, cell-based; in short: as §2
MIA PaCa-2 [17] = assay: Cell cycle arrest in human MIAPaCa2 cells assessed as accumulation at subG1 phase at 5 uM after 24 hrs by flow cytometry; format: functional; in short: as §1
Calf thymus DNA [18] = assay: Binding affinity to calf thymus DNA at pH 7.0 by UV/Visible spectroscopy; format: nucleic-acid assay; details: Bos taurus
In short: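 UV/vis titration: portions of ct-DNA (as phosphate) added to compound (c = 1.2 × 10-5 mol dm-3). Na cacodylate buffer pH 7.0, I = 0.05 mol dm-3; change followed at λmax 314 nm. Ks and n from Scatchard equation by nonlinear least-squares fitting.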

Calf thymus DNA [19] = assay: Binding affinity to calf thymus DNA at pH 7.0 by fluorimetric titration method; format: nucleic-acid assay; details: Bos taurus
In short: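 Fluorimetric titration: ct-DNA portions added to compound at about tenfold lower concentration than in UV/vis, absorbance below 0.05 at excitation. Emission 350–550 nm in Na cacodylate buffer pH 7.0, I = 0.05 mol dm-3. log Ks from Scatchard fitting (nonlinear least squares) at fixed n = 0.2.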

Calf thymus DNA [20] = assay: Binding affinity to calf thymus DNA minor groove assessed as change in DNA spectrum by CD spectroscopy; format: nucleic-acid assay; details: Bos taurus
Bos taurus [21] = species on record: Bos taurus; assay: Inhibition of calf thymus topoisomerase 1-mediated DNA relaxation assessed as induction of plasmid DNA nicking at 200 uM by gel electrophoresis
In short: (§5)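 Supercoiled pCI plasmid (0.8 μg) with calf thymus topoisomerase I (6 U) ± compound (200 μM) in Tris-HCl pH 7.5, 175 mM KCl, 5 mM MgCl2, 0.1 mM EDTA, 2.5% glycerol; 37 °C, 30 min. Stopped with SDS, then proteinase K and phenol/chloroform extraction. Samples run on 1% agarose with and without 0.5 μg/mL ethidium bromide to resolve nicked, supercoiled and relaxed forms; UV visualization.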

Bos taurus [22] = species on record: Bos taurus; assay: Inhibition of calf thymus topoisomerase 1-mediated DNA relaxation at 200 uM by gel electrophoresis; in short: as §5
Calf thymus DNA [23] = assay: Binding affinity to calf thymus DNA assessed as decrease in DNA bands at 245 nm and 280 nm wavelength by CD spectroscopy; format: nucleic-acid assay; details: Bos taurus

| Compound | Activity (MIA PaCa-2 [2]) [%] | IC50 (MCF7) [µM] | Activity (MIA PaCa-2 [7]) [%] | Activity (MIA PaCa-2 [8]) [%] | IC50 (HeLa) [µM] | ΔTm (Calf thymus DNA [9]) [°C] | Activity (MIA PaCa-2 [10]) [%] | Activity (MIA PaCa-2 [11]) [%] | ΔTm (Calf thymus DNA [12]) [°C] | Activity (MIA PaCa-2 [13]) [%] | IC50 (NCI-H460) [µM] | IC50 (SW-620) [µM] | Activity (MIA PaCa-2 [14]) [%] | IC50 (MIA PaCa-2 [15]) [µM] | Activity (MIA PaCa-2 [17]) [%] | also measured |
| --- | --- | --- | --- | --- | --- | --- | --- | --- | --- | --- | --- | --- | --- | --- | --- | --- |
| CC[C@@]1(O)C(=O)OCc2c1cc1n(c2=O)Cc2cc3ccccc3nc2-1 |  |  |  |  |  |  |  |  |  |  |  |  |  |  |  | Activity (Bos taurus [1]): Active |
| Cl.O=C(Nc1ccc(C2=NCCN2)nc1)c1sc2ccccc2c1Cl | 23.14 | 4 | 36 | 26 | 1 | 0.9 | 17.5 | 66.5 | 0 | 50.9 | 1.3 | 1.3 | 16 | 1.6 | 18.5 | Activity (MIA PaCa-2 [3]): Active; Activity (MIA PaCa-2 [4]): Active; Activity (MIA PaCa-2 [5]): Active; Activity (MIA PaCa-2 [6]): Active; Activity (MIA PaCa-2 [16]): Active |
| Cl.O=C(Nc1ccc(C2=NCCN2)cn1)c1sc2ccccc2c1Cl | 52.3 | 1.8 | 4.9 | 32.6 | 1.5 | 2.1 | 37.7 | 20.7 | 1.3 | 15.1 | 1 | 1 | 41.6 | 1 | 3.2 | log Ks (Calf thymus DNA [18]): 5.7; log Ks (Calf thymus DNA [19]): 5.6; Activity (Calf thymus DNA [20]): Active; Activity (Bos taurus [21]): inactive |
| N=C(N)c1ccc(-c2cc3ccc(C(=N)N)cc3[nH]2)cc1 |  |  |  |  |  |  |  |  |  |  |  |  |  |  |  | Activity (Bos taurus [1]): inactive |
| Cl.O=c1[nH]c2ncc(C3=NCCN3)cc2c2c1sc1ccccc12 | 52.8 | 1.6 | 1.7 | 33.2 | 1.7 | 8.7 | 38.9 | 19.7 | 6.6 | 14.1 | 1 | 0.6 | 41.5 | 1 | 2 | Activity (Bos taurus [22]): Active; log Ks (Calf thymus DNA [19]): 6.44; Activity (Calf thymus DNA [23]): Active; Activity (Bos taurus [21]): inactive |
| N#Cc1cnc2[nH]c(=O)c3sc4ccccc4c3c2c1 |  | 45 |  |  | 7 |  |  |  |  |  | > 100 | 22 |  | 12 |  |  |
| O=C(Nc1ccncc1)c1sc2ccccc2c1Cl |  | 51 |  |  | 2 |  |  |  |  |  | 68 | 38 |  | 38 |  |  |
| N#Cc1ccc(NC(=O)c2sc3ccccc3c2Cl)nc1 |  | 20 |  |  | 2 |  |  |  |  |  | 59 | 20 |  | 8 |  |  |
| O=c1[nH]c2ccncc2c2c1sc1ccccc12 |  | > 100 |  |  | 14 |  |  |  |  |  | > 100 | 6 |  | 7 |  |  |
